Test results reported in article PMC2232892 (The Journal of General Physiology, 2000).
Where two headings read alike, the source gives them in different places.

Columns and labels:
RBK1 (rKv1.1) channels = details: ref Newland et al. 1992; cited from earlier work
T449Y Shaker channels [1] = molecular target: T1, T449Y Shaker channels (Drosophila melanogaster, UniProt P08510, DEL6-46/T449Y); assay type: cell-based
Procedure, shortened: (§1)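 Oocytes were defolliculated for 60–90 min with 2 mg/ml collagenase in Ca-free OR-2, injected with channel RNA, and held at 18°C in ND-96 with penicillin/streptomycin. Inside-out or outside-out macropatches were recorded 1–5 d later at 20–22°C, filtered at 5 kHz. External solution (mM): 5 KCl, 135 NMDG-Cl, 2 CaCl2, 2 MgCl2, 10 HEPES, pH 7.2. Internal solution: 110 KCl, 25 KOH, 10 EGTA, 10 HEPES, pH 7.2.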

T449Y Shaker channels [2] = molecular target: T1, T449Y Shaker channels; details: ref Heginbotham and MacKinnon 1992; cited from earlier work
Shaker B, ShB Δ6-46 [3] = molecular target: T2, Shaker B, ShB Δ6-46 (Drosophila melanogaster, UniProt P08510, DEL6-46); assay type: cell-based; details: for Kd: read-out: apparent Kd for external TEA block
Procedure, shortened: as §1

Shaker B, ShB Δ6-46 [4] = molecular target: T2, Shaker B, ShB Δ6-46; details: wild-type Shaker channels; ref Heginbotham and MacKinnon 1992; Newland et al. 1992; cited from earlier work

| Structure (SMILES) | interaction parameter Q (external vs internal TEA) (RBK1 (rKv1.1) channels) | interaction parameter Q (external vs internal TEA) (T449Y Shaker channels [1]; K+ solutions) | current blocked by 2 mM internal TEA (T449Y Shaker channels [1]; absence of external TEA) [%] | current blocked by 2 mM internal TEA (T449Y Shaker channels [1]; presence of 1 mM external TEA) [%] | electrical distance of external block (T449Y Shaker channels [2]) | interaction parameter Q (external TEA antagonism of internal TEA block) (Shaker B, ShB Δ6-46 [3]; K+ solutions, 0-100 mM external TEA, Ko = 17 mM, 0 mV) | interaction parameter Q (external vs internal TEA) (Shaker B, ShB Δ6-46 [3]; Rb+ solutions) | Kd (Shaker B, ShB Δ6-46 [3]; 20 mM internal K+ and 50 mM internal Na+) [mM] | Kd (Shaker B, ShB Δ6-46 [3]; 50 mM internal K+ (data not shown)) [mM] | Kd (Shaker B, ShB Δ6-46 [3]; 115 mM internal Na+ (20 mM K+)) [mM] | δ (electrical distance of external block) (Shaker B, ShB Δ6-46 [4]) | block by 0.25 mM external gallamine compared with wild-type channels (T449Y Shaker channels [1]; same concentration as on wild-type, reduced voltage sensitivity) | apparent zδ (voltage dependence of block, Woodhull equation) (Shaker B, ShB Δ6-46 [3]; 0.25 mM external gallamine, wild-type channels) | interaction parameter Q (external gallamine antagonism of internal TEA block) (Shaker B, ShB Δ6-46 [3]; K+ solutions, several external gallamine concentrations) |
| --- | --- | --- | --- | --- | --- | --- | --- | --- | --- | --- | --- | --- | --- | --- |
| CC[N+](CC)(CC)CC [TEA, tetraethylammonium] | 5.3 | 5.2 | 77 ± 0.4 | 64 ± 7 | 0.04 | 4.6 | 1 | 7.5 ± 0.85 | 17.6 ± 2.7 | 7.6 ± 1.2 | ~0.15 |  |  |  |
| CC[N+](CC)(CC)CCOc1cccc(OCC[N+](CC)(CC)CC)c1OCC[N+](CC)(CC)CC [gallamine, Gallamine triethiode] |  |  |  |  |  |  |  |  |  |  |  | considerably more effective | 0.28 | 2 |
